Reference: ChEMBL document CHEMBL4038328, “Structure-Guided Optimization of HIV Integrase Strand Transfer Inhibitors” (J Med Chem, 2017)

Columns and labels:
[1] = Inhibition of HIV1 integrase 3' processing activity using 5'-end 32P labeled DNA substrate measured after 2 hrs by PAGE based phosphor imaging method; parameters: species or system Human immunodeficiency virus 1
Outline: (§1)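 Gel-based assay, Mg2+ cofactor: 400 nM integrase with 20 nM DNA substrate 5′-32P-labeled on transferred strand in 50 mM MOPS pH 7.2, 7.5 mM MgCl2, 14 mM 2-mercaptoethanol, inhibitor or DMSO; 2 h at 37 °C. Stopped with formamide/SDS loading buffer; products resolved on 16% denaturing polyacrylamide gels, quantified by phosphorimaging.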

[2] = Inhibition of HIV1 integrase strand transfer activity using 5'-end 32P labeled DNA substrate measured after 2 hrs by PAGE based phosphor imaging method; parameters: species or system Human immunodeficiency virus 1; outline: as §1
[3] = system: Human immunodeficiency virus 1; assay: Selectivity ratio of EC50 for VSV-G pseudotyped HIV1 harboring integrase Y143R mutant infected in HOS cells to EC50 for VSV-G pseudotyped HIV1 harboring wild-type integrase infected in HOS cells; assay type: functional
Outline: (§2)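 Fold change is the EC50 against the mutant-IN vector divided by the EC50 against the WT-IN vector. Both come from the single-round luciferase infectivity assay in HOS cells, with a 3 h compound pretreatment followed by 48 h infection.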

[4] = system: Human immunodeficiency virus 1; assay: Antiviral activity against VSV-G pseudotyped HIV1 harboring integrase G140S/Q148H double mutant infected in HOS cells pretreated […] for 3 hrs followed by viral infection measured after 48 hrs by luciferase reporter gene assay; assay type: functional, cell-based; settings: Human immunodeficiency virus 1, HOS
Outline: (§3)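 Single-round luciferase HIV-1 vector (pNLNgoMIVR−ΔLUC carrying WT or mutant IN) was pseudotyped with VSV-g by calcium phosphate co-transfection of 293 cells, and supernatant was harvested after 48 h. HOS cells were seeded at 4000/well in DMEM with 5% FBS and 5% newborn calf serum. They were pretreated 3 h at 37 °C with 5–0.0001 μM (11 serial dilutions), then infected for 48 h. Luminescence was normalized to untreated cells, and EC50 came from nonlinear regression.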

[5] = system: Human immunodeficiency virus 1; assay: Antiviral activity against VSV-G pseudotyped HIV1 harboring wild-type integrase infected in HOS cells pretreated […] for 3 hrs followed by viral infection measured after 48 hrs by luciferase reporter gene assay; assay type: functional, cell-based; settings: Human immunodeficiency virus 1, HOS; outline: as §3
[6] = system: Human immunodeficiency virus 1; assay: Selectivity ratio of EC50 for VSV-G pseudotyped HIV1 harboring integrase N155H mutant infected in HOS cells to EC50 for VSV-G pseudotyped HIV1 harboring wild-type integrase infected in HOS cells; assay type: functional; outline: as §2
[7] = system: Human immunodeficiency virus 1; assay: Antiviral activity against VSV-G pseudotyped HIV1 harboring integrase N155H mutant infected in HOS cells pretreated […] for 3 hrs followed by viral infection measured after 48 hrs by luciferase reporter gene assay; assay type: functional, cell-based; settings: Human immunodeficiency virus 1, HOS; outline: as §3
HOS = assay: Cytotoxicity against HOS cells assessed as reduction in cell viability after 48 hrs by ATPLite luminescence assay; assay type: cell-based; settings: human, hos, 48 h
Outline: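 HOS cells seeded at 4000 per well the day before, exposed to compounds over 250 to 0.05 μM at 37 °C for 48 h. ATP measured by luminescence after lysis and 20 min signal development at room temperature.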

[8] = system: Human immunodeficiency virus 1; assay: Antiviral activity against VSV-G pseudotyped HIV1 harboring integrase Y143R mutant infected in HOS cells pretreated […] for 3 hrs followed by viral infection measured after 48 hrs by luciferase reporter gene assay; assay type: functional, cell-based; settings: Human immunodeficiency virus 1, HOS; outline: as §3
[9] = system: Human immunodeficiency virus 1; assay: Selectivity ratio of EC50 for VSV-G pseudotyped HIV1 harboring integrase G140S/Q148H mutant infected in HOS cells to EC50 for VSV-G pseudotyped HIV1 harboring wild-type integrase infected in HOS cells; assay type: functional; outline: as §2
[10] = system: Human immunodeficiency virus 1; assay: Antiviral activity against VSV-G pseudotyped HIV1 harboring integrase E92Q mutant infected in HOS cells pretreated […] for 3 hrs followed by viral infection measured after 48 hrs by luciferase reporter gene assay; assay type: functional, cell-based; settings: Human immunodeficiency virus 1, HOS; outline: as §3
[11] = system: Human immunodeficiency virus 1; assay: Antiviral activity against VSV-G pseudotyped HIV1 harboring integrase T66I mutant infected in HOS cells pretreated […] for 3 hrs followed by viral infection measured after 48 hrs by luciferase reporter gene assay; assay type: functional, cell-based; settings: Human immunodeficiency virus 1, HOS; outline: as §3
[12] = system: Human immunodeficiency virus 1; assay: Antiviral activity against VSV-G pseudotyped HIV1 harboring integrase H51Y/R263K double mutant infected in HOS cells pretreated […] for 3 hrs followed by viral infection measured after 48 hrs by luciferase reporter gene assay; assay type: functional, cell-based; settings: Human immunodeficiency virus 1, HOS; outline: as §3
[13] = system: Human immunodeficiency virus 1; assay: Selectivity ratio of EC50 for VSV-G pseudotyped HIV1 harboring integrase T66I mutant infected in HOS cells to EC50 for VSV-G pseudotyped HIV1 harboring wild-type integrase infected in HOS cells; assay type: functional; outline: as §2
[14] = system: Human immunodeficiency virus 1; assay: Selectivity ratio of EC50 for VSV-G pseudotyped HIV1 harboring integrase H51Y/R263K double mutant infected in HOS cells to EC50 for VSV-G pseudotyped HIV1 harboring wild-type integrase infected in HOS cells; assay type: functional; outline: as §2
[15] = system: Human immunodeficiency virus 1; assay: Selectivity ratio of EC50 for VSV-G pseudotyped HIV1 harboring integrase R263K mutant infected in HOS cells to EC50 for VSV-G pseudotyped HIV1 harboring wild-type integrase infected in HOS cells; assay type: functional; outline: as §2
[16] = system: Human immunodeficiency virus 1; assay: Antiviral activity against VSV-G pseudotyped HIV1 harboring integrase R263K mutant infected in HOS cells pretreated […] for 3 hrs followed by viral infection measured after 48 hrs by luciferase reporter gene assay; assay type: functional, cell-based; settings: Human immunodeficiency virus 1, HOS; outline: as §3
[17] = system: Human immunodeficiency virus 1; assay: Selectivity ratio of EC50 for VSV-G pseudotyped HIV1 harboring integrase H51Y mutant infected in HOS cells to EC50 for VSV-G pseudotyped HIV1 harboring wild-type integrase infected in HOS cells; assay type: functional; outline: as §2
[18] = system: Human immunodeficiency virus 1; assay: Selectivity ratio of EC50 for VSV-G pseudotyped HIV1 harboring integrase E92Q mutant infected in HOS cells to EC50 for VSV-G pseudotyped HIV1 harboring wild-type integrase infected in HOS cells; assay type: functional; outline: as §2
[19] = system: Human immunodeficiency virus 1; assay: Selectivity ratio of EC50 for VSV-G pseudotyped HIV1 harboring integrase G118R mutant infected in HOS cells to EC50 for VSV-G pseudotyped HIV1 harboring wild-type integrase infected in HOS cells; assay type: functional; outline: as §2
[20] = system: Human immunodeficiency virus 1; assay: Antiviral activity against VSV-G pseudotyped HIV1 harboring integrase G118R mutant infected in HOS cells pretreated […] for 3 hrs followed by viral infection measured after 48 hrs by luciferase reporter gene assay; assay type: functional, cell-based; settings: Human immunodeficiency virus 1, HOS; outline: as §3
[21] = system: Human immunodeficiency virus 1; assay: Antiviral activity against VSV-G pseudotyped HIV1 harboring integrase H51Y mutant infected in HOS cells pretreated […] for 3 hrs followed by viral infection measured after 48 hrs by luciferase reporter gene assay; assay type: functional, cell-based; settings: Human immunodeficiency virus 1, HOS; outline: as §3

| Structure (SMILES) | IC50 [1] [nM] | IC50 [2] [nM] | Ratio EC50 [3] | EC50 [4] [nM] | EC50 [5] [nM] | Ratio EC50 [6] | EC50 [7] [nM] | CC50 (HOS) [nM] | EC50 [8] [nM] | Ratio EC50 [9] | further results |
| --- | --- | --- | --- | --- | --- | --- | --- | --- | --- | --- | --- |
| O=C(NCc1ccc(F)cc1F)c1c(O)c2ccc(N3CCCCC3)nc2n(O)c1=O | > 333000 | 70000 |  |  |  |  |  |  |  |  |  |
| COC(=O)CNc1c(C(=O)NCc2ccc(F)cc2F)c(=O)n(O)c2ncc(CCCCCO)cc12 | 2100 | 4 | 1 | 42 | 3.3 | 3 | 11 | > 250000 | 3.5 | 13 |  |
| Nc1c(C(=O)NCc2ccc(F)cc2F)c(=O)n(O)c2ncc(CCC(=O)NCCO)cc12 |  | 2 |  |  | 263 |  |  | > 250000 |  |  |  |
| Nc1c(C(=O)NCc2ccc(F)cc2F)c(=O)n(O)c2ncc(/C=C/C(=O)NCCO)cc12 |  | 7 |  |  | 196 |  |  | > 250000 |  |  |  |
| CN(C)C(=O)/C=C/c1cnc2c(c1)c(N)c(C(=O)NCc1ccc(F)cc1F)c(=O)n2O |  | 5 | 5 | 58 | 1.6 | 9 | 15 | > 250000 | 7.2 | 36 |  |
| CC(=O)OCCCCCc1cnc2c(c1)c(NCCO)c(C(=O)NCc1ccc(F)cc1F)c(=O)n2O |  |  | 0.8 | 5.3 | 5.3 | 2 | 10 | > 100000 | 4.1 | 1 | EC50 [10]: 3.8 nM; EC50 [11]: 1.2 nM; EC50 [12]: 15 nM; Ratio EC50 [13]: 0.2; Ratio EC50 [14]: 3; Ratio EC50 [15]: 0.7; EC50 [16]: 3.6 nM; Ratio EC50 [17]: 1; Ratio EC50 [18]: 0.7; Ratio EC50 [19]: 3; EC50 [20]: 15 nM; EC50 [21]: 7.4 nM |
| Nc1c(C(=O)NCc2ccc(F)cc2F)c(=O)n(O)c2ncc(CCCCc3ccccc3)cc12 | 42000 |  | 0.4 | 128 | 11 | 4 | 39 | 13000 | 4.7 | 12 |  |
| Nc1c(C(=O)NCc2ccc(F)cc2F)c(=O)n(O)c2ncc(CCCOCCO)cc12 | 1500 | 2 | 0.8 | 35 | 1.6 | 3 | 4.2 | > 250000 | 1.2 | 22 |  |
| COc1ccc2c(N)c(C(=O)NCc3ccc(F)cc3F)c(=O)n(O)c2n1 | 18000 | 11 | 2 | 3600 | 30 | 13 | 400 | 2200 | 62 | 120 |  |
| O=C(NCc1ccc(F)cc1F)c1c(O)c2ccc(N3CCOCC3)nc2n(O)c1=O | > 333000 | 1900 |  |  |  |  |  |  |  |  |  |
| O=C(NCc1ccc(F)cc1F)c1c(O)c2cc(CCCCCO)cnc2n(O)c1=O | 14300 | 12 | 0.3 | 29 | 24 | 1 | 32 | > 250000 | 8.3 | 1 |  |
| COC(=O)CNc1c(C(=O)NCc2ccc(F)cc2F)c(=O)n(O)c2nc(N3CCCCC3)ccc12 | > 333000 | 96000 |  |  |  |  |  |  |  |  |  |
